Calls of active or inactive are those of the source. The calls are words filed in the database; no cut-off is given here.
What was measured:
[1] = Inhibition of His-tagged full-length Hsp90 (unknown origin)/GST-tagged Cdc37M (unknown origin) interaction after 1 hr by HTRF assay; design: species or system Homo sapiens
In short: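 TR-FRET in PBS containing 400 mM KF, pH 7.3. His-tagged full-length Hsp90 and GST-Cdc37M, each 250 nM final, incubated with compound for 1 h at 37 °C. Anti-GST-Cryptate and anti-6His-XL665 then added for a further 0.5 h at 37 °C. Excitation 320 nm, emission 665/620 nm, reported as ratio ×10,000. Negative and blank controls run in each assay.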

MCF7 = assay: Antiproliferative activity against human MCF7 cells after 48 hrs by MTT assay; type: functional, cell-based; conditions: MCF7, 48 h
In short: (§1)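 Cells in log phase seeded at about 1.0 × 10^5 cells/mL in 96-well plates, left 12 h at 37 °C, 5% CO2. Compounds dissolved in DMSO, added at 2.5, 5, 10, 20 and 50 µM, 48 h exposure. Absorbance read at 570/630 nm dual wavelength. Survival expressed relative to negative control. IC50 by Bliss method (n = 5), tests done in triplicate.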

Homo sapiens = species: Homo sapiens; assay: Inhibition of HSP90/Cdc37 interaction assessed as reversal of drug resistance by measuring ratio of IC50 for human doxorubicin-resistant NCI-H460 cells to IC50 for human NCI-H460 cells
In short: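 Resistance factor is the ratio of IC50 in NCI-H460/DOX cells to IC50 in parental NCI-H460 cells. […] Values are mean ± SD of five separate experiments. Doxorubicin serves as the positive control.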

[2] = Antiproliferative activity against human NCI-460 cells after 48 hrs by MTT assay; type: functional, cell-based; conditions: NCI-460, 48 h; in short: as §1
[3] = Inhibition of HSP90/Cdc37 interaction in human doxorubicin-resistant NCI-H460 cells assessed as reduction in cell proliferation after 48 hrs by MTT assay; conditions: NCI-H460, 48 h; in short: as §1
HepG2 = assay: Antiproliferative activity against human HepG2 cells after 48 hrs by MTT assay; type: functional, cell-based; conditions: HepG2, 48 h; in short: as §1
HCT-116 = assay: Antiproliferative activity against human HCT116 cells after 48 hrs by MTT assay; type: functional, cell-based; conditions: HCT-116, 48 h; in short: as §1
A549 [4] = assay: Antiproliferative activity against human A549 cells after 48 hrs by MTT assay; type: functional, cell-based; conditions: A549, 48 h; in short: as §1
A549 [5] = assay: Inhibition of Hsp90/Cdc37 interaction in human A549 cells assessed as downregulation of Cdc37 in immunoprecipitated HSP90 complex at 10 uM after 24 hrs by Western blot analysis; type: cell-based
In short: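 A549 cells exposed to 5 and 10 µM for 24 h, geldanamycin 10 µM as comparator. Lysis in 20 mM Tris-HCl pH 7.4, 25 mM NaCl, 2 mM DTT, 20 mM Na2MoO4, 0.1% NP-40 and protease inhibitors. 500 µg protein immunoprecipitated overnight at 4 °C with anti-Hsp90 antibody, captured on protein G agarose, washed five times and boiled. Cdc37 and Hsp90 detected by Western blot, with input also blotted.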

IC50 [1] [µM] | IC50 (MCF7) [µM] | Ratio IC50 (Homo sapiens) | IC50 (HepG2) [µM] | IC50 (HCT-116) [µM] | IC50 (A549 [4]) [µM] | SMILES | IC50 [2] [µM] | IC50 [3] [µM] | inhibition (A549 [5])
1.05 | 10.9 | 1.23 | 12.5 | 10.1 | 9.07 | CCOC(=O)[C@@]1(C)CC[C@]2(C)CC[C@]3(C)C(=CC(=O)[C@@H]4[C@@]5(C)CC[C@H](OC(=O)CCC(=O)Nc6nc7c(F)cccc7s6)C(C)(C)[C@@H]5CC[C@]43C)[C@@H]2C1 | 12.5 | 15.4 | –
– | – | – | – | – | – | COC1=C2C[C@@H](C)C[C@H](OC)[C@H](O)[C@@H](C)/C=C(\C)[C@H](OC(N)=O)[C@@H](OC)/C=C\C=C(/C)C(=O)NC(=CC1=O)C2=O | – | – | inactive
0.83 | 8.66 | 1.13 | 12.4 | 11 | 6.09 | CCOC(=O)[C@@]1(C)CC[C@]2(C)CC[C@]3(C)C(=CC(=O)[C@@H]4[C@@]5(C)CC[C@H](OC(=O)CCC(=O)Nc6nc7ccc(Cl)cc7s6)C(C)(C)[C@@H]5CC[C@]43C)[C@@H]2C1 | 10.6 | 12 | –
– | – | 7.33 | – | – | – | COc1cccc2c1C(=O)c1c(O)c3c(c(O)c1C2=O)C[C@@](O)(C(=O)CO)C[C@@H]3O[C@H]1C[C@H](N)[C@H](O)[C@H](C)O1 [DOXORUBICIN] | 5.18 | 38 | –
41.3 | 33.8 | – | 39.5 | 37.4 | 33.4 | CC1(C)[C@@H](O)CC[C@]2(C)[C@H]3C(=O)C=C4[C@@H]5C[C@@](C)(C(=O)Nc6nc7ccc(Br)cc7s6)CC[C@]5(C)CC[C@@]4(C)[C@]3(C)CC[C@@H]12 | – | – | –
> 100 | > 100 | – | > 100 | > 100 | > 100 | CC(=O)O[C@H]1CC[C@]2(C)[C@H]3C(=O)C=C4[C@@H]5C[C@@](C)(C(=O)Nc6nc7c(C)cccc7s6)CC[C@]5(C)CC[C@@]4(C)[C@]3(C)CC[C@H]2C1(C)C | – | – | –
1.67 | 15 | 1.29 | 17 | 15.4 | 13.6 | CCOC(=O)[C@@]1(C)CC[C@]2(C)CC[C@]3(C)C(=CC(=O)[C@@H]4[C@@]5(C)CC[C@H](OC(=O)CCC(=O)Nc6nc7c(Cl)cccc7s6)C(C)(C)[C@@H]5CC[C@]43C)[C@@H]2C1 | 14 | 18.1 | –
65.6 | 71.2 | – | 69.6 | > 100 | 75.4 | CC1(C)[C@@H](O)CC[C@]2(C)[C@H]3C(=O)C=C4[C@@H]5C[C@@](C)(C(=O)Nc6nc7c(Cl)cccc7s6)CC[C@]5(C)CC[C@@]4(C)[C@]3(C)CC[C@@H]12 | – | – | –
14.9 | 22.5 | – | 27.5 | 23.6 | 19.1 | CCOC(=O)[C@@]1(C)CC[C@]2(C)CC[C@]3(C)C(=CC(=O)[C@@H]4[C@@]5(C)CC[C@H](OC(=O)CCC(=O)Nc6nc7ccc(C)cc7s6)C(C)(C)[C@@H]5CC[C@]43C)[C@@H]2C1 | – | – | –
> 100 | > 100 | – | > 100 | > 100 | > 100 | CC(=O)O[C@H]1CC[C@]2(C)[C@H]3C(=O)C=C4[C@@H]5C[C@@](C)(C(=O)Nc6nc7ccccc7s6)CC[C@]5(C)CC[C@@]4(C)[C@]3(C)CC[C@H]2C1(C)C | – | – | –
90.1 | 81.2 | – | 85.6 | > 100 | 75.5 | COc1ccc2nc(NC(=O)[C@@]3(C)CC[C@]4(C)CC[C@]5(C)C(=CC(=O)[C@@H]6[C@@]7(C)CC[C@H](OC(C)=O)C(C)(C)[C@@H]7CC[C@]65C)[C@@H]4C3)sc2c1 | – | – | –
45.7 | 41.2 | – | 45.6 | 42.5 | 36.5 | CC1(C)[C@@H](O)CC[C@]2(C)[C@H]3C(=O)C=C4[C@@H]5C[C@@](C)(C(=O)Nc6nc7c(F)cccc7s6)CC[C@]5(C)CC[C@@]4(C)[C@]3(C)CC[C@@H]12 | – | – | –
9.09 | 20.5 | 1.17 | 25.8 | 22.3 | 18.8 | CCOC(=O)[C@@]1(C)CC[C@]2(C)CC[C@]3(C)C(=CC(=O)[C@@H]4[C@@]5(C)CC[C@H](OC(=O)CCC(=O)Nc6nc7ccccc7s6)C(C)(C)[C@@H]5CC[C@]43C)[C@@H]2C1 | 16.4 | 19.2 | –
21.9 | 26.5 | – | 31.8 | 26.3 | 22.8 | CCOC(=O)[C@@]1(C)CC[C@]2(C)CC[C@]3(C)C(=CC(=O)[C@@H]4[C@@]5(C)CC[C@H](OC(=O)CCC(=O)Nc6nc7c(C)cccc7s6)C(C)(C)[C@@H]5CC[C@]43C)[C@@H]2C1 | – | – | –
> 100 | > 100 | – | > 100 | > 100 | > 100 | CC(=O)O[C@H]1CC[C@]2(C)[C@H]3C(=O)C=C4[C@@H]5C[C@@](C)(C(=O)Nc6nc7c(Br)cccc7s6)CC[C@]5(C)CC[C@@]4(C)[C@]3(C)CC[C@H]2C1(C)C | – | – | –
5.07 | 16.1 | – | 19 | 15.9 | 14.2 | CCOC(=O)[C@@]1(C)CC[C@]2(C)CC[C@]3(C)C(=CC(=O)[C@@H]4[C@@]5(C)CC[C@H](OC(=O)CCC(=O)Nc6nc7ccc(Br)cc7s6)C(C)(C)[C@@H]5CC[C@]43C)[C@@H]2C1 | – | – | –
62.4 | 52.7 | – | 60.1 | 54.2 | 51.1 | COc1ccc2nc(NC(=O)[C@@]3(C)CC[C@]4(C)CC[C@]5(C)C(=CC(=O)[C@@H]6[C@@]7(C)CC[C@H](O)C(C)(C)[C@@H]7CC[C@]65C)[C@@H]4C3)sc2c1 | – | – | –
> 100 | > 100 | – | > 100 | > 100 | > 100 | CC(=O)O[C@H]1CC[C@]2(C)[C@H]3C(=O)C=C4[C@@H]5C[C@@](C)(C(=O)Nc6nc7c(Cl)cccc7s6)CC[C@]5(C)CC[C@@]4(C)[C@]3(C)CC[C@H]2C1(C)C | – | – | –
78.4 | 74.8 | – | 94.5 | 91.2 | 84.2 | CC1(C)[C@@H](O)CC[C@]2(C)[C@H]3C(=O)C=C4[C@@H]5C[C@@](C)(C(=O)O)CC[C@]5(C)CC[C@@]4(C)[C@]3(C)CC[C@@H]12 [ENOXOLONE] | – | – | –
77.6 | 66.7 | – | 73.1 | 68.5 | 62.6 | CC(=O)O[C@H]1CC[C@]2(C)[C@H]3C(=O)C=C4[C@@H]5C[C@@](C)(C(=O)Nc6nc7ccc(Cl)cc7s6)CC[C@]5(C)CC[C@@]4(C)[C@]3(C)CC[C@H]2C1(C)C | – | – | –
> 100 | > 100 | – | > 100 | > 100 | > 100 | CC(=O)O[C@H]1CC[C@]2(C)[C@H]3C(=O)C=C4[C@@H]5C[C@@](C)(C(=O)Nc6nc7c(F)cccc7s6)CC[C@]5(C)CC[C@@]4(C)[C@]3(C)CC[C@H]2C1(C)C | – | – | –
83.2 | 23.2 | – | 27.6 | 18.7 | 22.4 | Cc1ccc2nc(NC(=O)[C@@]3(C)CC[C@]4(C)CC[C@]5(C)C(=CC(=O)[C@@H]6[C@@]7(C)CC[C@H](O)C(C)(C)[C@@H]7CC[C@]65C)[C@@H]4C3)sc2c1 | – | – | –
> 100 | > 100 | – | > 100 | > 100 | > 100 | CC1(C)[C@@H](O)CC[C@]2(C)[C@H]3C(=O)C=C4[C@@H]5C[C@@](C)(C(=O)Nc6nc7c(Br)cccc7s6)CC[C@]5(C)CC[C@@]4(C)[C@]3(C)CC[C@@H]12 | – | – | –

SMILES | IC50 [1] [µM] | IC50 (MCF7) [µM] | Ratio IC50 (Homo sapiens) | IC50 (HepG2) [µM] | IC50 (HCT-116) [µM] | IC50 (A549 [4]) [µM] | IC50 [2] [µM] | IC50 [3] [µM] | inhibition (A549 [5])
CC1=C(O)C(=O)C=C2C1=CC=C1[C@@]2(C)CC[C@@]2(C)[C@@H]3C[C@](C)(C(=O)O)CC[C@]3(C)CC[C@]12C [CELASTROL] | 6.22 | 6.84 | – | 6.17 | 5.26 | 6.59 | – | – | –

Reference: ChEMBL document CHEMBL4219101, “Discovery of 18β-glycyrrhetinic acid conjugated aminobenzothiazole derivatives as Hsp90-Cdc37 interaction disruptors that inhibit cell migration and reverse drug resistance” (Bioorg Med Chem, 2018)
